Assay outcomes as filed in PubChem.
OX1R antag-1: OX1R (HCRTR1) antagonists, primary screen, fluorescence, CHO/OX1R cells, Fluo-8 calcium, orexin A; Orexin/Hypocretin receptor type 1 (Homo sapiens), O43613; AID 434989, 2010; Fluo-8 calcium fluorescence; 330,000 compounds, 0.43% hits; inhibition, % at 5 µM;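 active = inhibition above its plate's threshold, mean inhibition of all tested compounds on the plate plus 3 SD, cut at about 37% in these data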;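 note: 0% = orexin A challenge wells and 100% = SB-334867-A antagonist wells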
OX1R antag-2: antagonists of human orexin 1 receptor (OX1R). Orexin/Hypocretin receptor type 1 (Homo sapiens), O43613. OX1R-expressing cells, FRET antagonist read-out. inhibition, % at 6.6 µM. 330,000 compounds, 1.8% hits. AID 485270, 2010; in the data active = inhibition mostly above about 38%, no sharp cut-off; inactive = mostly below about 40%;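 note: 0% = agonist challenge alone and 100% = reference antagonist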
EP2 antag: human EP2 receptor antagonists, primary screen, TR-FRET cAMP, C6 glioma cells; Prostaglandin E2 receptor EP2 subtype (Homo sapiens), P43116; C6 glioma cells expressing human EP2; cells stimulated with saturating PGE2; inhibition, % at 25 µM; 260,000 compounds, 0.52% hits;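 active = percent inhibition above 40 after rounding to a whole number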;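 note: rat C6 glioma host cells with rolipram phosphodiesterase inhibitor present; the protocol text gives 20 µM as final concentration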
Target sequence (P43116 whole entry, looked up): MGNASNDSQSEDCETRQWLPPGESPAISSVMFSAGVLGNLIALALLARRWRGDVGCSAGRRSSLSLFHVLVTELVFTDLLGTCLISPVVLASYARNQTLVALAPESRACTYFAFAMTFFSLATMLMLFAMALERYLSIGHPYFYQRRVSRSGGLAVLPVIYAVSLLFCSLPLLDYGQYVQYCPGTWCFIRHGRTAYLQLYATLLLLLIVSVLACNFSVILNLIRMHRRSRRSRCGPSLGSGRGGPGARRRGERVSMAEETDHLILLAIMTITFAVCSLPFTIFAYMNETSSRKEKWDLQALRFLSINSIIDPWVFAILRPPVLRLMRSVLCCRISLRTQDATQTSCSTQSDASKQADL
EP2 mod: EP2 receptor modulators, cAMP readout, primary screen, cell-based, HTRF cAMP, PGE2 stimulation; Prostaglandin E2 receptor EP2 subtype (Homo sapiens), P43116; EP2-expressing cells, cAMP HTRF FRET, PGE2 co-stimulation; induction, % at 25 µM; 260,000 compounds, 0.83% hits; AID 940, 2007;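 active = compounds whose cAMP rise, as percent of the full-agonist control response, exceeds 60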;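 note: rat C6 glioma line stably carrying human EP2 under a CMV promoter; the protocol text gives 20 µM as final concentration; 100% = response of wells given 1 µM PGE2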
CHO parental Ca: ATP-evoked calcium signal inhibitors, parental CHO, primary screen, counter-screen for OX1R antagonist project, cell-based, fluorescence, Fluo-8 calcium dye. parental CHO-K1, ATP-induced calcium, Fluo-8 fluorescence. inhibition, % at 5.6 µM. 330,000 compounds, 0.63% hits;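 active = inhibition above that plate's mean sample inhibition plus 3 SD, cut at about 26% in these data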;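 note: 0% = ATP-challenged DMSO wells and 100% = DMSO wells without ATP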
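Test system: untransfected parental CHO cell line. Compound: one dose, 5.6 µM nominal. Detection: intracellular calcium via Fluo-8 no-wash fluorescent dye. Measure: % inhibition. Benchmarks: ATP-challenged DMSO wells low, unchallenged DMSO wells high.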
GPR7 antag: GPR7 receptor antagonists, primary screen, cell-based, fluorescence, single concentration; Neuropeptides B/W receptor type 1 (Homo sapiens), P48145; GPR7-expressing cells, fluorescence antagonist assay; inhibition, % at 4.4 µM; 290,000 compounds, 1.1% hits; AID 1861, 2009; in the data active = inhibition above about 16%, passing the limit was not always enough;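 note: cells stimulated with the agonist NPW; 0% = agonist with vehicle and 100% = vehicle without agonist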
Target sequence (P48145 whole entry, looked up): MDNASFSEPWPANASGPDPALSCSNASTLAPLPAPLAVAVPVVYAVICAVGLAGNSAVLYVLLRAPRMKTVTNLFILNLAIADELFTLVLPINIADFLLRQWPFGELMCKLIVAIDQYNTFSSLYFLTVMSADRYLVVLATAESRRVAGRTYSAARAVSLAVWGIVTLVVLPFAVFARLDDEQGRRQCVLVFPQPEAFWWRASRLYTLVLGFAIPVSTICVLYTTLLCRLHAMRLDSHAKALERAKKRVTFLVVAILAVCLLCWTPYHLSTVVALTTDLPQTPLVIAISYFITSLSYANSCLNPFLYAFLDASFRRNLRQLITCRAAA
Starred values were filed as active, the others as inactive; nt = not tested or not shown; ! = not confirmed by another sample. In the library only some 3.7% were active in any assay of this set; here they are far more common.

SMILES | OX1R antag-1 | OX1R antag-2 | EP2 antag | EP2 mod | CHO parental Ca | GPR7 antag
O=C(NC1CCN(Cc2ccccc2)CC1)C1CCN(S(=O)(=O)c2cccc3nsnc23)CC1 | -20 | 71* | 18 | 8 | -17 | -4
CC(=O)NS(=O)(=O)c1ccc(Nc2ccc([N+](=O)[O-])c3nonc23)cc1 | -8 | 76* | 5 | 3 | 3 | 2
COC(=O)Nc1ccc(S(=O)(=O)N2CCC(Cc3ccccc3)CC2)cc1 | 20 | 14 | 4 | -39 | 45* | -3
Cc1ccc2c(CSc3nnnn3C)cc(=O)oc2c1 | -16 | 62* | 5 | 19 | -1 | -11
COc1cc2c(C(=O)N3CCOCC3)c(CSc3ccccc3)n(C)c2cc1Br | -9 | 56* | 5 | 39 | -41 | -5
CCCOC(=O)c1ccc(OCC(O)CN2C(=O)NC(C)(C)C2=O)cc1 (stereo unspecified) | -7 | 19 | 6 | 13 | 99* | -8
Cc1ccccc1-c1nc(P(=O)(c2ccccc2)c2ccccc2)c(N2CCOCC2)o1 | -36 | 12 | 9 | 67* | -35 | -6
O=C1N/C(=N\S(=O)(=O)c2ccccc2)S/C1=C\c1cc([N+](=O)[O-])ccc1O | 59* | 15 | nt | nt | 46* | 16
N=c1c(C(=O)NCCN2CCOCC2)cc2c(=O)n3ccccc3nc2n1Cc1ccc(F)cc1 | -9 | 60* | nt | nt | -7 | -8
CCN(CC)c1ccc(-c2c(C#N)c(N)nc(OC)c2C#N)cc1 | 5 | 17 | 34 | 18 | 36* | -8
CCCCN1C(=O)/C(=C/C=C2\N(C)c3ccccc3C2(C)C)SC1=S | 51* | 1 | 7 | 0 | 32 | 14
Cc1ccc(N2C(=O)c3cccc4c([N+](=O)[O-])ccc(c34)C2=O)c2cccnc12 | 15 | 18 | 4 | -10 | -16 | -9
CCCN(CCC)C(=O)c1cn(C)c2ccc(S(=O)(=O)N3CCCC3)cc2c1=O | -8 | 3 | nt | nt | -4 | 16
Cc1nc(CN(C)C(=O)C2CCC(=O)N(CCc3cccc(F)c3)C2)cs1 (stereo unspecified) | -1 | 9 | nt | nt | -9 | -6
Cc1sc(NC(=O)COc2ccccc2)c(C#N)c1C | -26 | 19 | 9 | -33 | -18 | -8
Clc1cccc(Cl)c1CON/C=N/c1ncnc2sccc12 | -23 | 31 | 10 | -20 | -3 | -6
C=C[C@]1(C)C[C@H](OC(=O)CO)[C@]2(C)C3C(=O)CC[C@]3(CC[C@H]2C)[C@H](C)[C@H]1O (stereo partly specified) | nt | nt | 56* | -9 | nt | nt
CSc1ccc(CN(C)Cc2cc(=O)oc3c(C)c(C)ccc23)cc1 | -15 | 12 | nt | nt | 53* | -7
Cc1cc(NC(=O)c2ccccc2)ccc1NC(=O)c1ccccc1Cl | -36 | 14 | nt | nt | -5 | -4
S=C(NCc1ccc(Cl)cc1)Nc1ccncc1 | 15 | 26 | nt | nt | 52* | 1
COc1ccc(/C=N/NC(=O)c2cccc(NC(=O)c3ccccc3Cl)c2)cc1 | -15 | 26 | nt | nt | -15 | 4
COc1ccc2cc(CN(Cc3ccccc3)Cc3nnnn3C3CCCCC3)c(=O)[nH]c2c1 | nt | nt | 6 | 75* | nt | nt
COc1ccc(C(=O)NCCCNC(=O)c2cc3ccccc3[nH]2)cc1OC | -5 | 70* | nt | nt | -22 | -17
O=C(CN1CCOCC1)Nc1c(C(=O)C2CC2)oc2ccccc12 | -41 | 6 | 13 | 29 | -13 | -6
Cc1ccc(NCc2nnc(SCC(N)=O)o2)c(C)c1 | -16 | 4 | 8 | 17 | -10 | -1
SMILES | OX1R antag-1 | OX1R antag-2 | EP2 antag | EP2 mod | CHO parental Ca | GPR7 antag
Cn1c2ccc(F)cc2c2ncn(CCCN(CCO)CCO)c(=O)c21 | -23 | 9 | 8 | -11 | -6 | -11
Cc1cccc(NC(=O)NC2CC(=O)N(c3ccc4c(c3)OCCO4)C2)n1 (stereo unspecified) | -12 | 11 | 3 | -53 | -8 | -12
O=C(/C=C/c1ccco1)Nc1ccccc1N1CCCCC1 | -31 | 19 | 4 | 62* | -40 | -22
CC(NC(=O)CN(c1cccc(C(F)(F)F)c1)S(=O)(=O)c1ccc(Cl)c([N+](=O)[O-])c1)c1ccccc1 (stereo unspecified) | 22 | 4 | 15 | 0 | 36* | 46*
O=c1/c(=C\c2cc([N+](=O)[O-])cc([N+](=O)[O-])c2O)sc2nc3ccccc3n12 | 6 | 72* | 6 | -43 | 0 | -3
CN(C)CCCn1c2c3ccccc3ccc2c2oc(=O)c3ccccc3c21 | nt | nt | 74* | -5 | nt | nt
CCCN1C(=O)C(=O)c2cc(Cl)ccc21 | 3 | 49* | nt | nt | -11 | nt
O=C(N/N=C/c1ccc([N+](=O)[O-])o1)c1ccc(O)cc1 | 1 | 74* | 20 | 2 | 4 | -20
CN1/C(=C/C(=O)c2ccc(Cl)cc2)Sc2cc3c(cc21)OCO3 | -3 | 16 | 75* | -62 | -6 | -5
CCOC(=O)CCC(=O)NCc1ccc2[nH]c(C)cc2c1 | -6 | 19 | 7 | 25 | -5 | 19
CC(=O)C1=C(C)NC(SCC(=O)c2ccc(-c3ccccc3)cc2)=C(C#N)C1c1cccnc1 (stereo unspecified) | 11 | 9 | 49* | -22 | 3 | -7
Cc1ccc(C(=O)OCC(=O)NCCN2C(=O)CSC2=O)cc1 | -4 | 11 | 5 | 28 | -7 | -8
CC(=O)c1ccc(Sc2ccccc2)c([N+](=O)[O-])c1 | -10 | 5 | 7 | 2 | -15 | -7
CCCCCCCCCCCCCCCC[n+]1ccc(C(N)=O)cc1 | 78* | 21 | 13 | -7 | 98* | -7
Cc1cccc(-n2c(SCC(=O)NCc3ccc4c(c3)OCO4)nc3ccccc3c2=O)c1 | -11 | 40* | 6 | 5 | -10 | -6
O=c1c2cc([N+](=O)[O-])ccc2nc2n1CCCC2 | -16 | 69* | nt | nt | 7 | 20
O=C(CN(c1cccc(C(F)(F)F)c1)S(=O)(=O)c1ccc(Cl)c([N+](=O)[O-])c1)NCc1ccccc1Cl | 8 | 23 | 7 | -8 | 11 | 14
O=C1CNCCCN2CCN(CCCNCC(=O)Nc3ccc(cc3)S(=O)(=O)c3ccc(cc3)NC(=O)CNCCCN3CCN(CCCNCC(=O)Nc4ccc(cc4)S(=O)(=O)c4ccc(cc4)N1)CC3)CC2 | nt | nt | 42* | 7 | nt | nt
CC1(C)N=C(N)N=C(N)N1c1cccc(CSc2ccccc2)c1 | nt | nt | 52* | 20 | nt | nt
COc1ccc2nc(Nc3ccccc3OC)sc2c1 | -32 | 14 | 5 | -63 | -12 | 0
Cc1onc(-c2ccccc2)c1C(N)=O | -2 | 13 | 13 | 12 | -1 | -10
Cc1ccc(S(=O)(=O)NCCNc2ccc(Br)c(C)c2)cc1 | 25 | 13 | nt | nt | 37* | nt
CCCCSc1nc(CCC)cc(=O)[nH]1 | -17 | 9 | 5 | 15 | -3 | -1
Cc1nn(CC(=O)Nc2ccccn2)c(=O)c2ccccc12 | 1 | 7 | 8 | 3 | -1 | 5
